How the values were obtained:
[1] = target: Mitogen-activated protein kinase 8 (Homo sapiens) (UniProt P45983); experiment: Inhibition of c-Jun N-terminal kinase 1 at 10 uM
Outline: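 JNK1 activity from UV-stimulated MCF-7 cells, measured with a JNK1 kinase kit in presence of compound.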

Homo sapiens [2] = species: Homo sapiens; experiment: In vitro inhibition of gamma-interferon release by human […]; format: functional
Outline: (§1)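 Human PBMC were isolated from buffy coats and diluted 1:1 in saline. Cells were held at 5×10^5 cells/mL in RPMI1640 with 2 mM glutamine and penicillin/streptomycin, then preincubated 30 min with compound. IL-12: 2% FCS, IFN-γ 95 ng/mL for 18 h, then LPS for 24 h. IL-2 and IFN-γ: 10% FCS, phytohemagglutinin for 48 h. Supernatant cytokine measured by sandwich ELISA.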

[3] = target: Mitogen-activated protein kinase; ERK1/ERK2 (Homo sapiens) (UniProt P27361+P28482); experiment: Inhibition of Mitogen-activated protein kinase 3/Mitogen-activated protein kinase 1 (ERK) at 10 uM; format: protein assay
Chain of Mitogen-activated protein kinase; ERK1/ERK2 (Homo sapiens) (P27361 whole entry, looked up): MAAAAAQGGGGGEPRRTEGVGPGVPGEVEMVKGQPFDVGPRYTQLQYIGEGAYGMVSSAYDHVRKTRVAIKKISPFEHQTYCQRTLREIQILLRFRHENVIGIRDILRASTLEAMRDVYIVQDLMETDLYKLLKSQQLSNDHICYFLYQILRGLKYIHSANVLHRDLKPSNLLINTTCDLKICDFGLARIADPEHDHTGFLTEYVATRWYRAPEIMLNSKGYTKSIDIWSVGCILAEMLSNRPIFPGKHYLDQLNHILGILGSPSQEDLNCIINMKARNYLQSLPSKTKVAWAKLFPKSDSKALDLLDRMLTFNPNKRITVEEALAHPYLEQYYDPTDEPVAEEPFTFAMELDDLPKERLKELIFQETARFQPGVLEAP
Chain of Mitogen-activated protein kinase; ERK1/ERK2 (Homo sapiens) (P28482 whole entry, looked up): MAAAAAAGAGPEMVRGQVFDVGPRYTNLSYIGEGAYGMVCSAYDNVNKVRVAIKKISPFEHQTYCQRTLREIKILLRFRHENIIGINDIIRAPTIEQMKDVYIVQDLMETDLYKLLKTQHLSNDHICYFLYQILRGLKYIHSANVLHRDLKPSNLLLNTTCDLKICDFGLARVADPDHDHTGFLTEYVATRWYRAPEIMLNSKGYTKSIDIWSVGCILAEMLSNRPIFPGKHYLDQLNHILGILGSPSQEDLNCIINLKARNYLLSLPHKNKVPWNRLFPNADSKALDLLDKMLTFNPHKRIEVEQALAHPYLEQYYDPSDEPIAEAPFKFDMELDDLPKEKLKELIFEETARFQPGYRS
Outline: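 MCF-7 cells stimulated with EGF; ERK1/2 activity measured with a modified cell-signalling ERK1/2 kinase kit in presence of compound.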

Mus musculus [4] = species: Mus musculus; experiment: Inhibition of ear swelling induced by oxazolone induced murine allergic contact dermatitis model at 0.5 mg/ear at 72 hr; format: functional
Outline: (§2)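 Groups of six female inbred BALB/cABOM mice (18–21 g) were sensitized with oxazolone on the clipped abdomen 7 days before right-ear challenge. Compound in acetone (20 μL) or vehicle was applied once, 30 min after challenge. Ear swelling (right minus left ear thickness) was read at 24, 48 and 72 h. Values are mean % inhibition ± SEM of four or five experiments.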

[5] = target: T1, Mitogen-activated protein kinase 13 (Homo sapiens) (UniProt O15264); experiment: Inhibition of Mitogen-activated protein kinase p38 delta at 1 uM
T1 sequence (whole entry): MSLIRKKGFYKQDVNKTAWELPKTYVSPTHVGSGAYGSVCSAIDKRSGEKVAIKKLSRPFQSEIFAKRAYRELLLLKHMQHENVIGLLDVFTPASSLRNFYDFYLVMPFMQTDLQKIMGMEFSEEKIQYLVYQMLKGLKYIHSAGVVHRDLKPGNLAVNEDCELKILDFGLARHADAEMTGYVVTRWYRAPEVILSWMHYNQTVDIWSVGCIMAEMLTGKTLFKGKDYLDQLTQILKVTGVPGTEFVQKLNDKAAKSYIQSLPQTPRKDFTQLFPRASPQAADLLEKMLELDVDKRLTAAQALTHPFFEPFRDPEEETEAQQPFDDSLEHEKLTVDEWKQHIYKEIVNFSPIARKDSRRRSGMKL
Outline: (§3)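 FLAG-tagged p38 isoform cDNA (β2, γ or δ) transfected into COS-1 cells; kinase activity of the expressed isoform measured with compound at 1 μM.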

[6] = target: T2, Myeloperoxidase (Mus musculus) (UniProt P11247); experiment: Inhibition of myeloperoxidase (MPO) activity induced by TPA in murine chronic irritative contact dermatitis model at 0.5 mg/ear (in vivo); format: organism-based
T2 sequence (whole entry): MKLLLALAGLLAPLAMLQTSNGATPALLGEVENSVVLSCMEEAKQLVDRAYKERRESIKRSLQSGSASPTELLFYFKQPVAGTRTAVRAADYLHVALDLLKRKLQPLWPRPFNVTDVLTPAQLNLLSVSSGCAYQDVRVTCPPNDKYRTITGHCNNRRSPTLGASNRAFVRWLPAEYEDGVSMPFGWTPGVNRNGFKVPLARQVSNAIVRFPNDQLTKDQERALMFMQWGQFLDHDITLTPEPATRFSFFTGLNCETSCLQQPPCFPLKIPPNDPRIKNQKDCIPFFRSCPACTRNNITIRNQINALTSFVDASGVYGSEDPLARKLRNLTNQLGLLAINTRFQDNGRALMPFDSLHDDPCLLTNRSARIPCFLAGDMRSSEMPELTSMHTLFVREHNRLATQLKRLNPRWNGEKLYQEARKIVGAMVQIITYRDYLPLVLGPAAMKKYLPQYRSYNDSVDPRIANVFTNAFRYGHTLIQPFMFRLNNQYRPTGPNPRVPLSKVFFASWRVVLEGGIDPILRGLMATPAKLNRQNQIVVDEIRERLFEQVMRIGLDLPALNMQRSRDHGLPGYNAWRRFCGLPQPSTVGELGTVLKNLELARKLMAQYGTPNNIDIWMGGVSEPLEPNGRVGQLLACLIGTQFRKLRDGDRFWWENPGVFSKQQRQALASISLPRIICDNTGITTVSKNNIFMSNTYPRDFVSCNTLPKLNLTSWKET

Mus musculus [7] = experiment: Inhibition of ear swelling induced by oxazolone in murine allergic contact dermatitis model at 0.5 mg/ear at 48 hr (in vivo)
[8] = target: T2, Myeloperoxidase (Mus musculus); experiment: Inhibition of myeloperoxidase (MPO) activity induced by oxazolone in murine allergic contact dermatitis model at 0.5 mg/ear at 72 hr
[9] = target: T3, Mitogen-activated protein kinase 12 (Homo sapiens) (UniProt P53778); experiment: Inhibition of Mitogen-activated protein kinase p38 gamma at 1 uM; outline: as §3
T3 sequence (whole entry): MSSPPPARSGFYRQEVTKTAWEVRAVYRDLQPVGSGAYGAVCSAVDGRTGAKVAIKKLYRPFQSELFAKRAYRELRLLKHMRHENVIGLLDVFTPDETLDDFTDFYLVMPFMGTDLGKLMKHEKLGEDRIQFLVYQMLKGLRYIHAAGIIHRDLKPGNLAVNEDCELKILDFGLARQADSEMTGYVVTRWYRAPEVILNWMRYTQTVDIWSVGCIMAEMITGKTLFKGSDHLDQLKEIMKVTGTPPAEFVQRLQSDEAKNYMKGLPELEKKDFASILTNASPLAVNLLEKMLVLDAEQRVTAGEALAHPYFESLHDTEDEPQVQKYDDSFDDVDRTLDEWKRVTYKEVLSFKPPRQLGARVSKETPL

MAP kinase p38 [10] = target: T4, MAP kinase p38 (Homo sapiens, UniProt O15264+Q15759+Q16539+P53778); experiment: In vitro inhibition of cytokine IL-10 release by human […]; format: functional
Outline: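 Buffy-coat PBMC at 5×10^5 cells/mL in RPMI1640 with 10% FCS, glutamine, antibiotics; 30 min compound preincubation, then phytohemagglutinin stimulation and 48 h incubation.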

[11] = target: Mitogen-activated protein kinase 11 (Homo sapiens) (UniProt Q15759); experiment: Inhibition of Mitogen-activated protein kinase p38 beta at 1 uM; outline: as §3
Chain of Mitogen-activated protein kinase 11 (Homo sapiens) (Q15759 whole entry): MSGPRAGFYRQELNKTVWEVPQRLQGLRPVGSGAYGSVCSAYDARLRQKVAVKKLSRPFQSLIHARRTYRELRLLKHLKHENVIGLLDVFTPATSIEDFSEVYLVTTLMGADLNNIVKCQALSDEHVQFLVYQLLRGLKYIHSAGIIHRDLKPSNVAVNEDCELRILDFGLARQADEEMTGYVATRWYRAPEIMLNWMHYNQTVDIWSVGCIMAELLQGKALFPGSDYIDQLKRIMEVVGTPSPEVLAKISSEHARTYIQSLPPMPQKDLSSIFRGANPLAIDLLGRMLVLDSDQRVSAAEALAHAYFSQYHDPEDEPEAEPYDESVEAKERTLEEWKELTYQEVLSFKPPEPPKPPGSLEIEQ

MAP kinase p38 [12] = target: T4, MAP kinase p38; experiment: In vitro inhibition of TNF-alpha release from LPS stimulated human peripheral blood mononuclear cells.; format: functional
Outline: (§4)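 Human PBMC from buffy coats (Lymphoprep), 5×10^5 cells/mL in RPMI1640 with 2% FCS, glutamine, penicillin/streptomycin; 30 min preincubation with compound, then LPS stimulation, 18 h at 37 °C, 5% CO2.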

MAP kinase p38 [13] = target: T4, MAP kinase p38; experiment: In vitro inhibition of cytokine IL-8 release by human peripheral blood mononuclear cells
Mus musculus [14] = species: Mus musculus; experiment: Inhibition of ear swelling in oxazolone-induced murine allergic contact dermatitis at 0.5 mg/ear at 24 hr; format: functional; outline: as §2
MAP kinase p38 [15] = target: T4, MAP kinase p38; experiment: In vitro inhibition of IL1-beta release from LPS stimulated human peripheral blood mononuclear cells.; format: functional; outline: as §4
Homo sapiens [16] = species: Homo sapiens; experiment: In vitro inhibition of cytokine IL-12 release by human […]; format: functional; outline: as §1
Homo sapiens [17] = species: Homo sapiens; experiment: In vitro inhibition of cytokine IL-2 release by human […]; format: functional; outline: as §1
[18] = target: T5, Mitogen-activated protein kinase 14 (Homo sapiens, UniProt Q16539); experiment: In vitro inhibitory activity determined against human mitogen-activated protein kinase p38 alpha
T5 sequence (Q16539 whole entry): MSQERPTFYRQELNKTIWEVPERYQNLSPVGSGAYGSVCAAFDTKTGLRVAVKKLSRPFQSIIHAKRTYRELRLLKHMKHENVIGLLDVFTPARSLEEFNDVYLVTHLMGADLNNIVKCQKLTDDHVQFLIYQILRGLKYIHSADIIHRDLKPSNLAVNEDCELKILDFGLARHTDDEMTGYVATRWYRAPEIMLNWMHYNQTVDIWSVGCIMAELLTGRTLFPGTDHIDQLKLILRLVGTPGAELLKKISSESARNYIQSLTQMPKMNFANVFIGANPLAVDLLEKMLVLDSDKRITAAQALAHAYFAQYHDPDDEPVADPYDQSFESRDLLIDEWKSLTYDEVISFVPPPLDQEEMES

MAP kinase p38 [19] = target: T4, MAP kinase p38; experiment: In vitro inhibition of cytokine IL-6 release by human […]; format: functional
Outline: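 PBMC isolated from buffy coats, 5×10^5 cells/mL in RPMI1640 plus 2% FCS, glutamine and antibiotics. Compound added 30 min before LPS; culture 6 h. Supernatant IL-6 or IL-8 quantified by ELISA kits.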

Mus musculus [20] = experiment: Inhibition of ear swelling induced by 12-O-tetradecanoylphorbol-13-acetate (TPA) in murine chronic irritative contact dermatitis model at 0.5 mg/ear (in vivo); format: functional
Outline: (§5)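 Murine TPA-induced chronic irritative ear dermatitis, with compound given topically per ear. Ear swelling and ear weight were determined 5 h after the last application. Values are mean % inhibition ± SEM of three to five experiments.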

[21] = target: T5, Mitogen-activated protein kinase 14; experiment: Inhibition of Mitogen-activated protein kinase p38 alpha at 1 uM
Outline: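 FLAG-tagged p38α cDNA was transfected into COS-1 cells. Kinase activity of the expressed isoform was measured with compound at 1 μM.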

Mus musculus [22] = experiment: Inhibition of ear weight induced by 12-O-tetradecanoylphorbol-13-acetate (TPA) in murine chronic irritative contact dermatitis model at 0.5 mg/ear (in vivo); format: functional; outline: as §5
[23] = target: T2, Myeloperoxidase (Mus musculus); experiment: Inhibition of myeloperoxidase (MPO) activity induced by oxazolone in murine allergic contact dermatitis model at 0.001 mg/ear at 24 hr (in vivo); format: organism-based
Mus musculus [24] = experiment: Inhibition of ear swelling induced by oxazolone in murine allergic contact dermatitis model at 0.001 mg/ear at 24 hr (in vivo); format: functional; outline: as §2
Mus musculus [25] = experiment: Inhibition of ear swelling induced by oxazolone in murine allergic contact dermatitis model at 0.001 mg/ear at 72 hr (in vivo); format: functional; outline: as §2
[26] = target: T2, Myeloperoxidase (Mus musculus); experiment: Inhibition of myeloperoxidase (MPO) activity induced by oxazolone in murine allergic contact dermatitis model at 0.5 mg/ear at 72 hr (in vivo)
Mus musculus [27] = species: Mus musculus; experiment: Inhibition of ear swelling induced by oxazolone induced murine allergic contact dermatitis model at 0.5 mg/ear at 48 hr; format: functional; outline: as §2
[28] = target: T2, Myeloperoxidase (Mus musculus); experiment: Inhibition of myeloperoxidase (MPO) activity induced by TPA in murine chronic irritative contact dermatitis model at 0.001 mg/ear (in vivo); format: organism-based
Mus musculus [29] = experiment: Inhibition of ear weight induced by 12-O-tetradecanoylphorbol-13-acetate (TPA) in murine chronic irritative contact dermatitis model at 0.001 mg/ear (in vivo); format: functional; outline: as §5
Mus musculus [30] = experiment: Inhibition of ear swelling induced by 12-O-tetradecanoylphorbol-13-acetate (TPA) in murine chronic irritative contact dermatitis model at 0.001 mg/ear (in vivo); format: functional; outline: as §5
Mus musculus [31] = experiment: Inhibition of ear swelling in oxazolone induced murine allergic contact dermatitis model at 0.5 mg/ear at 48 hr (in vivo); format: functional; outline: as §2
Mus musculus [32] = experiment: Inhibition of ear swelling in oxazolone induced murine allergic contact dermatitis model at 0.5 mg/ear at 72 hr (in vivo); format: functional; outline: as §2
Mus musculus [33] = experiment: Inhibition of ear swelling in oxazolone-induced murine allergic contact dermatitis at 0.5 mg/ear at 24 hr (in vivo); format: functional; outline: as §2

Chain of Mitogen-activated protein kinase 8 (Homo sapiens) (P45983 whole entry): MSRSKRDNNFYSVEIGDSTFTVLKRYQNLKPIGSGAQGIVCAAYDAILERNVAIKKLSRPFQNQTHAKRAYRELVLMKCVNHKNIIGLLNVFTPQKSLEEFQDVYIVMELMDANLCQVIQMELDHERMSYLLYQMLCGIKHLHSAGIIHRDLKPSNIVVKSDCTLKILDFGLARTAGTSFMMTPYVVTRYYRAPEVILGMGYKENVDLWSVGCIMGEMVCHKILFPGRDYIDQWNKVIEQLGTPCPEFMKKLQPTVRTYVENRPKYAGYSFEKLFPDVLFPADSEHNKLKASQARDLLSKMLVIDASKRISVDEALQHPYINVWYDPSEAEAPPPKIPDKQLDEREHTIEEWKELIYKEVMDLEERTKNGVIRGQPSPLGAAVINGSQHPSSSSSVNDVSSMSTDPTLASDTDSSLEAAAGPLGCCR

SMILES	inhibition [1] [%]	IC50 (Homo sapiens [2]) [nM]	inhibition [3] [%]	Inhibition (Mus musculus [4]) [%]	inhibition [5] [%]	inhibition [6] [%]	Inhibition (Mus musculus [7]) [%]	inhibition [9] [%]	IC50 (MAP kinase p38 [10]) [nM]	inhibition [11] [%]	IC50 (MAP kinase p38 [12]) [nM]	IC50 (MAP kinase p38 [13]) [nM]	IC50 (MAP kinase p38 [15]) [nM]	IC50 (Homo sapiens [16]) [nM]	IC50 (Homo sapiens [17]) [nM]	IC50 [18] [nM]	IC50 (MAP kinase p38 [19]) [nM]	Inhibition (Mus musculus [20]) [%]	inhibition [21] [%]	Inhibition (Mus musculus [22]) [%]	also measured
Cc1cc(F)ccc1Nc1ccc(C(=O)c2ccccc2C)c(Cl)c1	0	> 1000	0	54	4	60	46	5	51	92	4	79	17	> 1000	> 1000	4	35	26	88	26	inhibition [8]: 57%; Inhibition (Mus musculus [14]): 40%
CCCCO[C@]1(C(=O)CO)CCC2C3CCC4=CC(=O)CCC4(C)C3C(O)CC21C (stereo partly specified)	–	–	–	–	–	–	55	–	–	–	–	–	–	–	–	–	–	–	–	–	inhibition [23]: 41%; Inhibition (Mus musculus [24]): 43%; Inhibition (Mus musculus [25]): 55%
Cc1ccccc1C(=O)c1ccc(Nc2ccc(Br)cc2N)cc1Cl	0	> 1000	0	46	0	79	–	0	74	93	5	4	30	> 1000	> 1000	39	17	27	82	34	inhibition [26]: 56%; Inhibition (Mus musculus [14]): 35%; Inhibition (Mus musculus [27]): 38%
Fc1ccc(-c2ncn(C3CCNCC3)c2-c2ccncc2)cc1 [VK-19911]	9	> 1000	0	–	8	–	–	0	–	59	–	–	–	> 1000	> 1000	–	–	–	73	–	–
CCCCC(=O)O[C@]1(C(=O)CO)[C@@H](C)C[C@H]2[C@@H]3CCC4=CC(=O)C=C[C@]4(C)[C@@]3(F)[C@@H](O)C[C@@]21C [BETAMETHASONE VALERATE]	–	–	–	–	–	–	–	–	–	–	–	–	–	–	–	–	–	–	–	–	inhibition [28]: 67%; Inhibition (Mus musculus [29]): 38%; Inhibition (Mus musculus [30]): 41%
Cc1ccccc1C(=O)c1ccc(Nc2ccccc2N)cc1Cl	–	> 1000	20	–	8	73	–	0	12	93	6	6	14	> 1000	> 1000	10	18	37	88	27	Inhibition (Mus musculus [31]): 46%; inhibition [26]: 56%; Inhibition (Mus musculus [32]): 46%; Inhibition (Mus musculus [33]): 43%
